Experiment [1] concerns Cladosporium cucumerinum. The experiment is described as follows: Antimicrobial activity against Cladosporium cucumerinum after 24 hrs by agar dilution method. Format: functional. A digest of the protocol:
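Geometric dilutions were made in DMSO from 3 mg/mL DMSO stocks and added to Sabouraud agar in sealed 24-well plates, with final DMSO ≤2%. A distilled-water suspension of C. cucumerinum was spread over the agar and incubated 24 h at 30 °C. The read-out was MIC (µg/mL), the average of duplicates, with no-compound growth controls and a nystatin reference.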
(In agar dilution the substance is mixed into plates at graded concentrations.)

Experiment [2] relates to Cladosporium cucumerinum. The experiment can be described thus: Antimicrobial activity against Cladosporium cucumerinum assessed as drug level causing growth inhibition on silica gel TLC plate after 2-3 days.
In experiment [3] the test system is Candida albicans. The experiment is described as follows: Antimicrobial activity against sCandida albicans assessed as drug level causing growth inhibition on silica gel TLC plate after 24 hrs. It counts as functional. A digest of the protocol:
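Agar overlay bioautography: 10 µL of geometric dilutions from 5 mg/mL stocks were spotted on Si gel 60 F254 glass TLC plates. Plates were developed in petroleum ether-EtOAc (1:1) and dried, then overlaid with about 1 mm of molten malt agar carrying about 107 yeast cells/mL. Plates were incubated overnight at 30 °C, moist, then sprayed with MTT (2.5 mg/mL). The read-out was the minimal amount (µg) giving clear spots on purple, with a nystatin reference.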

In the next experiment the test system is Aedes aegypti. The experiment can be described thus: Larvicidal activity against Aedes aegypti assessed as drug level required to kill instar II larvae after 24 hrs. Format: functional. In outline: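 Geometric dilutions were made from 5 mg/mL DMSO stocks and added to tubes holding about 20 instar II A. aegypti larvae in tap water, to a final volume of 10 mL. Tubes were kept in darkness at 26-28 °C for 24 h. Larval lethality was scored under lab light, in duplicate.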

Experiment [4] deals with Candida albicans. The experiment can be described thus: Antimicrobial activity against Candida albicans after 24 hrs by agar dilution method. It counts as functional, organism-based.

Values after ≈ are worked out from the molar mass of the structure shown.

Molecule `CC(C)=CCCC(C)(O)/C=C\c1cc(O)ccc1O` (stereo not drawn) came in with an MIC with Cladosporium cucumerinum [1] of 15 µg/mL (≈ 57.2 µM). Further, the Activity with Cladosporium cucumerinum [2] is 5 µg; with Candida albicans [3], more than 50 µg; in the experiment with Aedes aegypti, more than 50 µg/mL.
For `C/C=C\c1cc(OC)c(OC)cc1OC` [CIS-ASARONE], the Activity with Aedes aegypti amounted to 25 µg/mL.
NYSTATIN: the minimal inhibitory concentration (MIC) against Cladosporium cucumerinum [1] and against Candida albicans [4] was 1 µg/mL each time. In addition, the Activity in the experiment with Candida albicans [3] turned out to be 0.1 µg.
Regarding `COC(=O)CCc1cc(OC)c(OC)cc1OC`, 15 µg/mL (≈ 59 µM) was the least that counted as inhibitory in the experiment on Cladosporium cucumerinum [1] (MIC). The Activity in the experiment on Cladosporium cucumerinum [2] was 5 µg; in the experiment with Candida albicans [3], more than 50 µg; in the experiment on Aedes aegypti, 12.5 µg/mL.
Regarding `CC1=CC(=O)c2c(O)cccc2C1=O` [PLUMBAGIN], in the experiment with Aedes aegypti, the Activity was determined as 3 µg/mL.

In general, MIC refers to the lowest concentration found to suppress growth. A higher MIC goes with weaker potency.

(Values after ChEMBL document CHEMBL1154555, “Antifungal and larvicidal compounds from the root bark of Cordia alliodora” (2000).)
